PREPL inh: inhibitors of human prolyl oligopeptidase-like enzyme PREPL; Q4J6C6; recombinant PREPL, fluorescence polarization activity-based probe; inhibition, % at 5.96 µM; hit rate 0.68% among 320,000; AID 2751; in the data active means inhibition above about 43%
MC4R antag cAMP: antagonists of human melanocortin 4 receptor (MC4R) | hit rate 0.48% among 360,000 | MC4R-expressing cells, MTII-stimulated cAMP, LANCE TR-FRET | inhibition, % at 6.5 µM;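 active means inhibition above its plate's cutoff, the mean of tested wells on that plate plus 3 SD, cut at about 29% in these data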
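Material – human MC4R-expressing U2OS cells · Repeats – no replicates · Detection – TR-FRET with Eu-cAMP and labeled anti-cAMP, 671 nm · Times – compound 30 min, challenge 1 h, detection 1 h · Compound – single nominal compound dose of 6.5 µM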
HTR2A ag: activates the mouse 5-HT2A serotonin receptor. P35363. CHO-K1 mHTR2A beta-arrestin complementation, luminescence; percent of 30 µM serotonin response. activation, % at 7.6 µM. hit rate 0.66% among 360,000;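 active means activation above a run cutoff, the mean activation of all tested compounds plus 3 SD, cut at about 14% in these data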
MC4R barr agon: agonists of human melanocortin 4 receptor (MC4R) beta-arrestin; activation, % at 8.9 µM; U2OS MC4R beta-arrestin complementation, luminescence; percent of melanotan II response, DMSO zero; AID 540308; P32245; hit rate 0.98% among 360,000;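 active means activation above a per-plate cutoff, the mean activation of sample wells on that plate plus 3 SD, cut at about 8% in these data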
NTR1 agonist: activates human neurotensin receptor 1. hit rate 0.17% among 330,000. P30989. AID 493036. activation, % at 20 µM. NTR1-U2OS beta-arrestin-GFP spot imaging, agonist mode;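 active means activation at or above 40% of the spot to cytoplasm intensity ratio, with at least 20 cells analyzed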
Target sequence (P30989 whole entry, looked up): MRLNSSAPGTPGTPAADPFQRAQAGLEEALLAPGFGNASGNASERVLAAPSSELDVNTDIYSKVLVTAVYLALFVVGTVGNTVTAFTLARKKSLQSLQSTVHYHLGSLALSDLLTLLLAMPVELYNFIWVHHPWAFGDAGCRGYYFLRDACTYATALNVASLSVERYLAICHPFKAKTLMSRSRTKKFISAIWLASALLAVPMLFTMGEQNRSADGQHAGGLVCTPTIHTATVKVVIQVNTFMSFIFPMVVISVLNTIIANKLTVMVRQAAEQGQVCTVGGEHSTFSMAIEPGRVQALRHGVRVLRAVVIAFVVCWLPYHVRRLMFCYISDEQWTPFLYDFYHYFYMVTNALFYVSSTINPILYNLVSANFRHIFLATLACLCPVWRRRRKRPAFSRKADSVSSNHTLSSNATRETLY
Lipid droplet: modulators of hepatic lipid droplet formation; AML12 mouse hepatocytes, oleate lipid droplets, BODIPY imaging; inhibition, % at 6.5 µM; hit rate 0.4% among 240,000; AID 1656;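 active means lipid droplet intensity inhibited by at least 50%, with more than 500 cells counted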
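Assay system: AML12 hepatocytes (mouse); Probe or stimulus: oleic acid at 100 µM to induce lipid droplet formation; Dosing: compound at 6.5 µM only; Schedule: compound with oleate, overnight; Detection: fluorescence imaging, 20x objective, two fields per well; Measure: % inhibition of lipid droplet signal.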
MOR ag counter: activates human mu opioid receptor in HTR2A counterscreen. hit rate 5.3% among 2,300. U2OS OPRM1 beta-arrestin PathHunter, luminescence; DMSO 0%, DAMGO 9.3 µM 100%. shares compounds with HTR2A ag. activation, % at 9.3 µM;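 active means mean activation above the mean of DMSO-only wells plus 3 SD, cut at about 0.5% in these data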
HTR2A ag conf: confirmation of mouse HTR2A serotonin receptor agonists; shares compounds with HTR2A ag; CHO-K1 PathHunter beta-arrestin recruitment, luminescence; DMSO 0%, 30 µM serotonin 100%; activation, % at 7.6 µM; hit rate 19% among 2,300;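 active means mean activation across triplicates above the hit threshold derived in the original primary screen, cut at about 15% in these data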
Hits are given with their value; . = inactive; / = no result given. An excerpt weighted towards active compounds, which were near 2.7% of everything screened.

SMILES	PREPL inh	MC4R antag cAMP	HTR2A ag	MC4R barr agon	NTR1 agonist	Lipid droplet	MOR ag counter	HTR2A ag conf
CC(C)(CCc1ccccn1)C(=O)C(CCc1ccccn1)CCc1ccccn1	/	.	14	.	/	/	.	33
COc1ccc(S(=O)(=O)NC(CC(=O)NCCc2ccc(OC)c(OC)c2)C(C)C)cc1 (stereo unspecified)	.	.	.	.	.	.	/	/
CCn1c(=O)cc(SCC(=O)NCCCN2CCN(c3ccccc3F)CC2)c2ccccc21	.	.	28	.	.	/	.	78
O=C(NCc1ccco1)c1ccc(Cl)cc1[N+](=O)[O-]	/	.	.	.	/	.	/	/
Cc1ccc(S(=O)(=O)Nc2ccccc2F)cc1C(=O)N1CCCC1	.	.	.	.	.	/	/	/
O=C(Nc1ccc(O)c2c(=O)cc(-c3cccc(Cl)c3)oc12)c1ccccc1Cl	.	.	.	.	.	.	/	/
Oc1cccc(NC(=S)Nc2ccccc2)c1	.	.	17.5	.	.	.	.	.
O=C1NC[C@H](CCCCN2C[C@H](Cc3ccccc3)N(CCC3CCCCC3)C(=O)C2=O)N(CCC2CCCCC2)C1=O	/	/	.	/	/	/	/	/
CCC12CC1(C(=O)OC)C(=O)N1CCc3c([nH]c4ccccc34)C12 (stereo unspecified)	/	/	36.8	/	/	/	.	28.3
O=C(c1cc(-c2ccco2)on1)N1CCN(c2ccccc2)CC1	.	.	30	.	.	.	.	.
O=C1CC(N2CCN(c3ccc(Cl)c(Cl)c3)CC2)C(=O)N1 (stereo unspecified)	.	.	19.0	.	.	.	1.6	17.8
COC(=O)c1c(C(=O)c2ccc(Br)cc2)n(C)c2ccccc12	.	.	.	.	.	/	/	/
O=S(=O)(Nc1cccc(-n2cnnn2)c1)c1ccccc1	.	.	15	.	.	.	.	.
COc1ccc(CNC(=O)c2ccc(C(C)C)cc2)cc1	.	.	15.4	.	.	.	.	.
CC(C)c1cc(C(C)C)c(S(=O)(=O)NC(c2ccccn2)C23CC2C3)c(C(C)C)c1 (stereo unspecified)	/	/	.	/	/	/	/	/
O=C(c1cnc2n(c1=O)CCS2)N1CCN(c2ccc(Cl)c(Cl)c2)CC1	.	.	19.9	.	.	/	.	.
Cc1ccc(S(=O)(=O)N2CCOCC2)cc1C(=O)c1nccn1C	.	.	.	.	.	.	/	/
COc1ccc(CCNC(=O)c2c(Cl)ccc(Cl)c2OC)cc1OC	.	.	31	.	.	/	.	.
O=C(N/N=C/c1ccc(F)cc1)c1cccc(NC(=O)c2ccccc2Cl)c1	.	.	.	.	.	.	/	/
CCc1nnc(NS(=O)(=O)c2ccc(NC(=O)CCC(=O)O)cc2)s1	.	.	15	.	.	.	.	.
COc1ccccc1N(C)S(=O)(=O)c1ccc(C(=O)Nc2nc(C)c(C(C)=O)s2)cc1	.	.	18	.	.	/	.	.
COc1cc(C(=O)N2CCN(C3CCCCC3)CC2)cc(OC)c1OC	.	.	14.6	.	.	.	.	.
CSc1cccc(NS(=O)(=O)c2cn(C)cn2)c1	.	.	17	.	.	.	.	.
Oc1ccc(-c2nccc(-c3cccs3)n2)cc1	.	.	.	.	.	/	/	/
COc1ccc(CCNc2ccc(S(N)(=O)=O)cn2)cc1	.	.	16.2	.	.	.	.	.
Cc1ccc(S(=O)(=O)NC2=NCN(CCN3CCOCC3)CN2)cc1	.	.	16.6	.	.	/	.	.
Cc1ccc2c(CC(=O)OCc3cc(=O)n4c(n3)sc3ccccc34)coc2c1	.	.	.	.	.	/	/	/
O=C(CCN1CCN(c2ccccc2)CC1)N/N=C/c1ccccc1OC(F)F	.	.	17	.	.	.	.	50
CCCNC(=O)NC(=O)CN1C(=O)NC(C)(c2ccc3ccccc3c2)C1=O (stereo unspecified)	.	.	.	.	.	.	/	/
